Source: PubChem BioAssay (several laboratories)
E coli WT exp = E. coli BW25113 growth inhibition, expanded screen | AID 710 | OD600 absorbance | growth inhibition, % at 100 µM | hit rate 0.15% among 98,000;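 active means growth inhibition above about 50% at one test dose, limit read from the data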;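 further: growth measured after 20 h incubation at 37 °C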
PostGolgi yeast = growth inhibition of a yeast mutant, post-Golgi transport screen; post-Golgi transport phenotypic cell assay; inhibition, % at 10 µM; hit rate 0.9% among 98,000;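 further: yeast cells grown in 1536-well plates; yeast grown about 18 h at 30C before absorbance read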
PostGolgi ctrl = inhibits growth of the yeast control strain; efflux-deficient yeast background strain, growth absorbance A615, 16 h; hit rate 5% among 98,000; inhibition, % at 10 µM
EphB4 antag = antagonists of human EphB4-ephrin-B2 interaction; hit rate 0.15% among 97,000; inhibition, % at 7 µM; EphB4 LBD / TNYL-RAW-Alexa532 peptide, fluorescence polarization; AID 720; P54760;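 active means inhibition above the screen-wide mean inhibition plus 3 SD, cut at about 15% in these data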
Target sequence (P54760 whole entry, looked up, the tested form may be a part): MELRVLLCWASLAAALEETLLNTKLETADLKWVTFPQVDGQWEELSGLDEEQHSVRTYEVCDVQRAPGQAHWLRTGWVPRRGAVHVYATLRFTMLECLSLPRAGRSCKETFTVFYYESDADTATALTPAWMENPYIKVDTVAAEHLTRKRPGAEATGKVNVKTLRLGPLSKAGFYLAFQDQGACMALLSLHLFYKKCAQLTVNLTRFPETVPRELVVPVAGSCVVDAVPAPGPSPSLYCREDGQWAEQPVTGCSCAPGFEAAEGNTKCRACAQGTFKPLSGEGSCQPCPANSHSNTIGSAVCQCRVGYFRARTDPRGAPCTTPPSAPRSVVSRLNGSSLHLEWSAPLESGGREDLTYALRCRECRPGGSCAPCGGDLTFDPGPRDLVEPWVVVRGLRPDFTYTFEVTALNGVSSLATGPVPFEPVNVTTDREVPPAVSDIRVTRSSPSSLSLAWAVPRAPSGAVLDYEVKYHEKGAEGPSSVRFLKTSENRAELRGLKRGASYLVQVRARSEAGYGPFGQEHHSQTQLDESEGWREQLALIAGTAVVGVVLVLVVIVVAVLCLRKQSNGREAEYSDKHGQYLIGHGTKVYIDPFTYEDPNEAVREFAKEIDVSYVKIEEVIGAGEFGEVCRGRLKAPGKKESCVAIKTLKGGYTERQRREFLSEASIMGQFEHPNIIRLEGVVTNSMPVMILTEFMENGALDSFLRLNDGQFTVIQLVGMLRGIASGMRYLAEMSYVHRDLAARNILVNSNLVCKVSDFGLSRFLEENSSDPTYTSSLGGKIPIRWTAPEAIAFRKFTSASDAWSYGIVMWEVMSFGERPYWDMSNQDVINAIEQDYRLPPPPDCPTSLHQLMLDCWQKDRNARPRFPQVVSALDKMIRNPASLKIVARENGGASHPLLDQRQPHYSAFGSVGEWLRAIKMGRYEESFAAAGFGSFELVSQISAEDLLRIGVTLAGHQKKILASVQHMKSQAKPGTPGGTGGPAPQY
tolC growth inh = E. coli tolC mutant growth inhibition. growth inhibition, % at 10 µM (by protocol). E. coli BW25113 tolC mutant growth, OD615. hit rate 2.2% among 65,000. AID 573;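 active means growth inhibition at or above a cutoff equal to the mean over every tested compound plus 3 SD, cut at about 60% in these data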;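 further: growth measured after 20 h incubation at 37 °C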
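Test system: E. coli BW25113 ΔtolC::kan bacteria; incubation: 37 °C, 20 h exposure; medium: LB broth supplemented with 50 µg/mL kanamycin; read-out basis: percent growth inhibition; signal: A615 absorbance measurement; compound: 10 µM final, single dose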
A number is an active result. The list is not random: actives were taken first. Their share in the collection is about 6%. Unless noted, no stated cut-off is given here; in the data, active means inhibition above about 30%; inactive means the rest.

For Cc1ccc(C2(c3ccc(C)cc3)CC2C(=O)Nc2ccc([N+](=O)[O-])cc2O)cc1 (centres undefined) the results were E coli WT exp inactive, PostGolgi yeast 101, PostGolgi ctrl 91 and EphB4 antag inactive.
Cc1cc(N2CCOCC2)n2nc(-c3cccc(F)c3)cc2n1 was read as E coli WT exp inactive, PostGolgi yeast inactive, PostGolgi ctrl inactive and tolC growth inh inactive.
Screening CC1(C)CC(=O)C(C=NCC2CCN(C(=O)Nc3ccc(Cl)c(Cl)c3)CC2)=C(O)C1 returned E coli WT exp inactive, PostGolgi yeast inactive, PostGolgi ctrl 38 and EphB4 antag inactive.
Screening Cc1c(C(=O)NCc2cccnc2)oc2ccc(S(=O)(=O)N3CCCCCC3)cc12 returned E coli WT exp inactive, PostGolgi yeast inactive, PostGolgi ctrl 42 and tolC growth inh inactive.
Screening COc1cccc(-c2csc(N3CCN(C(=S)Nc4cccc(Cl)c4)CC3)n2)c1 returned E coli WT exp inactive, PostGolgi yeast inactive, PostGolgi ctrl inactive and EphB4 antag inactive.
For O=C(c1cc(C2CC2)on1)N1CCN(c2ccccc2)CC1 the results were E coli WT exp inactive, PostGolgi yeast inactive, PostGolgi ctrl inactive and EphB4 antag inactive.
Screening C=CCNC(=S)NNC(=O)COc1cccc(Cl)c1 returned E coli WT exp inactive, PostGolgi yeast inactive, PostGolgi ctrl inactive and EphB4 antag inactive.
Screening CC(C)(C)OC(=O)NCCc1nnc(SCc2ccccc2Cl)o1 returned E coli WT exp inactive, PostGolgi yeast inactive, PostGolgi ctrl inactive, EphB4 antag inactive and tolC growth inh inactive.
Screening COc1ccc(C2C=C(c3cccs3)Nc3nc(CCCO)nn32)cc1 (centres undefined) returned E coli WT exp inactive, PostGolgi yeast inactive, PostGolgi ctrl 44.9, EphB4 antag inactive and tolC growth inh inactive.
`Cc1nnc(-c2cccc(Br)c2)c2cn(-c3ccccc3)nc12` gave E coli WT exp inactive, PostGolgi yeast 94, PostGolgi ctrl inactive and EphB4 antag inactive.
Clc1cccc(NCc2nnc(SCc3ccccc3)o2)c1 was read as E coli WT exp inactive, PostGolgi yeast inactive, PostGolgi ctrl inactive, EphB4 antag inactive and tolC growth inh 98.8.
O=C1C(c2ccncc2)N(CCC2=CCCCC2)C(=O)CN1C1CCCCC1 (centres undefined) was read as E coli WT exp inactive, PostGolgi yeast inactive, PostGolgi ctrl inactive, EphB4 antag inactive and tolC growth inh inactive.
`Nc1c(S(=O)(=O)c2cccc(Cl)c2)c2nc3ccccc3nc2n1/N=C/c1ccc(O)c(O)c1` gave E coli WT exp inactive, PostGolgi yeast inactive, PostGolgi ctrl inactive, EphB4 antag inactive and tolC growth inh inactive.
COc1ccc(-c2cc(C(=O)N3CCc4ccccc4C3)no2)cc1OC was read as E coli WT exp inactive, PostGolgi yeast inactive, PostGolgi ctrl inactive, EphB4 antag inactive and tolC growth inh 75.
`COc1cccc(CNCCc2c[nH]c3ccccc23)c1OCc1ccc(F)cc1` gave E coli WT exp inactive, PostGolgi yeast 93, PostGolgi ctrl 81 and EphB4 antag inactive.
For CSc1ccc(-c2cc(=O)c3ccccc3o2)cc1 the results were E coli WT exp inactive, PostGolgi yeast inactive, PostGolgi ctrl inactive, EphB4 antag inactive and tolC growth inh 61.
Screening c1ccc(-c2nnc3sc(Cc4cccs4)nn23)cc1 returned E coli WT exp inactive, PostGolgi yeast inactive, PostGolgi ctrl 30, EphB4 antag inactive and tolC growth inh inactive.
COc1ccc(NC(=O)C2CCCN(S(=O)(=O)c3ccc4c(c3)oc(=O)n4C)C2)cc1OC (centres undefined) was read as E coli WT exp inactive, PostGolgi yeast inactive, PostGolgi ctrl inactive and EphB4 antag inactive.
For O=C(NCC1CCCO1)c1ccc2c(=O)n(CC3CCCO3)c(=S)[nH]c2c1 (centres undefined) the results were E coli WT exp inactive, PostGolgi yeast inactive, PostGolgi ctrl inactive and EphB4 antag inactive.
For C/C(Sc1nnc(Cc2ccccc2)o1)=C(/O)c1ccccc1 the results were E coli WT exp inactive, PostGolgi yeast inactive, PostGolgi ctrl inactive, EphB4 antag inactive and tolC growth inh inactive.
O=C(c1csc2ccccc12)N1CCN(c2ccc(Cl)c(Cl)c2)CC1 was read as E coli WT exp inactive, PostGolgi yeast inactive, PostGolgi ctrl 36.1 and EphB4 antag inactive.
N#CC(c1ccccc1)c1ccc2c(C(F)(F)F)cc(C(F)(F)F)nc2n1 (centres undefined) was read as E coli WT exp inactive, PostGolgi yeast inactive, PostGolgi ctrl 50.8 and EphB4 antag inactive.
`O=C(CCC(=O)c1cccs1)OCC(=O)c1ccc(Cl)s1` gave E coli WT exp inactive, PostGolgi yeast inactive, PostGolgi ctrl inactive and tolC growth inh inactive.
Screening Cc1cc(N2CCCCC2)nc(SCc2ccc(C#N)cc2)n1 returned E coli WT exp inactive, PostGolgi yeast inactive, PostGolgi ctrl 40, EphB4 antag inactive and tolC growth inh 78.
For CCc1c(O)nc(SCC(=O)Nc2ccccc2)n(-c2ccccc2)c1=O the results were E coli WT exp inactive, PostGolgi yeast inactive, PostGolgi ctrl inactive, EphB4 antag inactive and tolC growth inh inactive.
CC(C)N(C(=O)c1ccc2nc3c4ccccc4c4ccccc4c3nc2c1)C(C)C was read as EphB4 antag inactive.
`O=C(Nc1ccccc1N1CCN(C(=O)c2ccccc2)CC1)c1cc2ccccc2o1` gave E coli WT exp inactive, PostGolgi yeast inactive, PostGolgi ctrl 36, EphB4 antag inactive and tolC growth inh inactive.
`Cc1c(NC(=O)Nc2ccc(Cl)c(Cl)c2)c(=O)n(-c2ccccc2)n1C` gave E coli WT exp inactive, PostGolgi yeast inactive, PostGolgi ctrl inactive and tolC growth inh 100.0.
For COc1ccc(-c2cc(C(=O)N3CCN(C(c4ccccc4)c4ccccc4)CC3)no2)cc1 the results were E coli WT exp inactive, PostGolgi yeast inactive, PostGolgi ctrl 42, EphB4 antag inactive and tolC growth inh inactive.
`CN(CC(=O)Nc1ccc(Cl)cc1)CC(=O)Nc1cc(Cl)ccc1C#N` gave E coli WT exp inactive, PostGolgi yeast inactive, PostGolgi ctrl 39.4 and tolC growth inh inactive.
For Oc1ccc2ccccc2c1C1Nc2cccc3cccc(c23)N1 the results were E coli WT exp inactive, PostGolgi yeast inactive, PostGolgi ctrl 36.8 and EphB4 antag inactive.
For CCCSc1cc(N2CCOCC2)nc(-c2ccccc2Cl)n1 the results were E coli WT exp inactive, PostGolgi yeast inactive, PostGolgi ctrl inactive and EphB4 antag inactive.
Screening O=C(O)c1nn2c(c1Br)NC(c1ccccc1)CC2C(F)(F)F (centres undefined) returned E coli WT exp inactive, PostGolgi yeast inactive, PostGolgi ctrl 32, EphB4 antag inactive and tolC growth inh inactive.
Cc1ccc(-n2cc3c(=O)n(C)c(=O)n(C)c3c2)cc1C was read as E coli WT exp inactive, PostGolgi yeast inactive, PostGolgi ctrl inactive, EphB4 antag inactive and tolC growth inh inactive.
O=C(CC1N=C2c3ccccc3N=C(SCc3ccc(Cl)cc3)N2C1=O)NCc1ccco1 (centres undefined) was read as E coli WT exp inactive, PostGolgi yeast inactive, PostGolgi ctrl 36.6, EphB4 antag inactive and tolC growth inh inactive.
`CC(C)(C)CC(C)(C)NC(=O)CSCC(=O)Nc1ccc2ccccc2c1` gave EphB4 antag inactive.
Screening COc1cc(/C=N/N(C)c2ccccc2)ccc1O returned E coli WT exp inactive, PostGolgi yeast inactive, PostGolgi ctrl inactive and EphB4 antag inactive.
